From PubChem BioAssay
The list is not random: actives were taken first. Their share in the collection is about 2.3%.
OXTR agonist: agonists of human oxytocin receptor; CHO-OTR cells, Fluo-8 calcium fluorescence; normalized: DMSO 0%, oxytocin 100%; activation, % at 3 µM; 320,000 compounds, 0.32% hits; AID 2435;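 active = activation above the mean of all tested compounds plus 3 SD, cutoff set per screening run, cut at about 20% in these data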;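 also: peak over basal fluorescence ratio from a 100 s FLIPR kinetic read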
Target sequence (P30559 whole entry, looked up): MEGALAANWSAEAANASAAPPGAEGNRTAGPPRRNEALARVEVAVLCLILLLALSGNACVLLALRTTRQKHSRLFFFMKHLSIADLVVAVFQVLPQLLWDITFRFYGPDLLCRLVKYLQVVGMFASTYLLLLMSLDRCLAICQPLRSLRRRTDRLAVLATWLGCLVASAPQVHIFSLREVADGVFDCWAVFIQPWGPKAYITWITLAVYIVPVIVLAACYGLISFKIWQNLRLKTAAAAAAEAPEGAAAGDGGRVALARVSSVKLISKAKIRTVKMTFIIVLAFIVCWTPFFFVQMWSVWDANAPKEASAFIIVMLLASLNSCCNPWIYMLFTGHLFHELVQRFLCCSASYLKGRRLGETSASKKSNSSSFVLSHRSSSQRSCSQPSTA
V1aR counter: V1a receptor agonism, counter-screen for OXTR agonists | AID 2797 | CHO-V1R cells, Fluo-8 calcium fluorescence, agonist mode; 0% DMSO, 100% 3 nM vasopressin | activation, % at 3 µM | 320,000 compounds, 0.25% hits;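 active = activation above the mean activation of all tested compounds plus 3 SD, per screening run, cut at about 20% in these data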;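 also: signal is peak over basal fluorescence ratio across a 100 second FLIPR read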
TAAR1 antagonist: antagonists of human TAAR1; 360,000 compounds, 1.5% hits; CHO RD-HGA16 TAAR1, Fluo-8 calcium fluorescence, antagonist; Q96RJ0; inhibition, % at 3 µM;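 active = inhibition above a per-plate cutoff, the mean inhibition of test compounds on that plate plus 3 SD, cut at about 49% in these data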
Target sequence (Q96RJ0 whole entry, looked up): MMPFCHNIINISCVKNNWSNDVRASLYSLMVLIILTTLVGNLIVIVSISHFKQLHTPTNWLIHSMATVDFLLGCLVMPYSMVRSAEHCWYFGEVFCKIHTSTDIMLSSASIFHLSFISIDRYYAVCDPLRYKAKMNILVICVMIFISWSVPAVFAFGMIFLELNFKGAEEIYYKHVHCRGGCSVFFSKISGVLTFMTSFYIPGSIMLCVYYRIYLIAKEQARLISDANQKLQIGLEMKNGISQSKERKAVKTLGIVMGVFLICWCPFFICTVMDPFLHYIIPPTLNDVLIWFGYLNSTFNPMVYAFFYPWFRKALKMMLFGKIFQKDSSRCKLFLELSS
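Material: RD-HGA16 CHO cells with stable hTAAR1 and Gα16; Dosing: single nominal final test compound concentration of 3 µM; Schedule: seeding 17-24 h prior, 75-min 37 °C, 30-min RT dye loading; Detection: kinetic Fluo-8 calcium fluorescence measurement; Measure: % inhibition from peak post-agonist over basal fluorescence ratio; Benchmarks: vehicle and agonist controls.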
OXTR potentiator: potentiates the human oxytocin receptor response; CHO-OTR cells, Fluo-8 calcium fluorescence, potentiator mode; 0% = oxytocin EC15, 100% = EC100; 320,000 compounds, 0.061% hits; activation, % at 3 µM;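 active = activation above that plate's cutoff, the mean activation of tested compounds plus 3 SD, cut at about 6.6% in these data, passing the limit was not always enough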
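assay system = CHO-OTR cells, human receptor | schedule = compound 6 min at room temperature before oxytocin, 100 s read | detection = Fluo-8 intracellular calcium fluorescence, ex 470-495, em 515-575 nm | evaluation = normalized max/min fluorescence ratio, % activation | control set = EC15 oxytocin alone as 0%, 75 nM oxytocin (EC100) as 100%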
TAAR1 ag: agonists of human TAAR1; 360,000 compounds, 0.99% hits; activation, % at 3 µM; Q96RJ0; AID 624467; CHO RD-HGA16 TAAR1, Fluo-8 calcium fluorescence; vehicle wells 0%, saturating PEA agonist 100%;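 active = activation above the mean activation of all test compounds in the run plus 3 SD, cut at about 38% in these data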
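Signal – calcium-sensitive Fluo-8 signal, excitation 470-495, emission 515-575 nm · System – RD-HGA16 (CHO) cells co-expressing Gα16 and hTAAR1 · Incubation – 17-24 h seeding, 75 min 37 °C dye, 30 min RT · Compound dosing – 3 µM single concentration · Repeats – no replicates (n 1)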
Of the large screens only hits and unclear results are named; the others gave an inactive call.

N#Cc1c(NCCCO)nc(NCc2ccccc2)c2c1CCN(Cc1ccccc1)C2	TAAR1 antagonist 55
CC(=O)OC1CCC2(C)C(COc3ccc4ccc(=O)oc4c3)C(C)(O)CCC2C1(C)C (stereo not drawn)	TAAR1 antagonist 56
CC(=O)N(C)c1ccc(NC(=S)Nc2ccccc2)cc1	none
Cc1[nH]c2ccccc2c1C(=O)COC(=O)c1ccccc1O	TAAR1 antagonist 65
Cc1cccc(C=Nc2ccc3c4c(cccc24)CC3)c1O	V1aR counter 24.5
COc1cc(S(=O)(=O)N2CCC(O)(c3cccc(C(F)(F)F)c3)CC2)ccc1-n1cnnn1	none
O=C(O)c1ccc(NC(=O)c2cccc(N3C(=O)C4C5CCC(C5)C4C3=O)c2)cc1 (stereo not drawn)	none
COc1ccc(OC)c(-c2c3cc(O)c(=O)cc-3oc3cc(O)c(O)cc23)c1	OXTR agonist 715, V1aR counter 486 (no result: TAAR1 antagonist, TAAR1 ag)
O=C(N[C@@H](Cc1ccccc1)C(=O)OCc1ccccc1)c1nc[nH]c1C(=O)N1CCc2ccccc2C1	TAAR1 antagonist 59.3
O=C(C[C@H]1C/C=C\CC[C@H](Cc2ccc(F)cc2)C(=O)O[C@H](c2ccccc2)CNC1=O)N[C@H](CO)Cc1ccccc1	TAAR1 antagonist 55.0
C=CC[C@@H](Cc1ccc(F)cc1)C(=O)OC[C@H]1CCCN1C(=O)[C@H](CC=C)CC(=O)N[C@H](CO)Cc1ccccc1	TAAR1 antagonist 50
Cc1ccc2nc(/C(C#N)=C\c3ccc(N4CCOCC4)o3)[nH]c2c1	OXTR agonist 43, V1aR counter 30, TAAR1 ag 43
O=C(Nn1c(O)c(C=C2N=c3ccccc3=N2)sc1=S)c1ccc(Cl)cc1	none
CN1CCOc2cc(S(=O)(=O)NCc3ccc(S(N)(=O)=O)cc3)ccc21	none
COC(=O)c1sc(-c2ccc(C(C)(C)C)cc2)cc1NC(=O)COCC(=O)O	TAAR1 antagonist 50
CC(=O)c1ccc(NC(=O)c2ccc(C)c(S(=O)(=O)N3CCOCC3)c2)cc1	none
CCOC(=O)c1c(NC(=S)NC(=O)c2cnn(CC)c2)sc2c1CCC(C)C2 (stereo not drawn)	none
CCCSc1nnc(NC(=O)Nc2ccccc2)s1	TAAR1 ag 40
Cc1cc2c(cc1C)CSC(c1ccccc1O)SC2	TAAR1 antagonist 66.0
CCc1noc(C)c1C(=O)OCC(=O)Nc1nc(-c2ccc(F)c(F)c2)cs1	TAAR1 antagonist 69
COCCN(C(=O)CSc1nnc(-c2cccc(Cl)c2)n1N)c1c(N)n(CC(C)C)c(=O)[nH]c1=O	none (no result: OXTR agonist, V1aR counter, OXTR potentiator)
O=C(NCCc1c[nH]c2ccccc12)OCCCCOC(=O)NCCc1c[nH]c2ccccc12	TAAR1 antagonist 80
COc1ccc2c(c1)nc(CN1CCN(CCO)CC1)n2C	none
O=C(NCCc1c[nH]c2ccccc12)c1cnc2n(c1=O)CCS2	none
O=C(COc1cccc2c1CCN(Cc1ccc(Cl)cc1)C2=O)N1CCOCC1	none
Cc1nc2nc(C)n(CCN3CCOCC3)c(=O)c2c(-c2cccc([N+](=O)[O-])c2)c1C(=O)CCCCCCCCCCN1CCC(c2ccccc2)(c2ccccc2)CC1	TAAR1 antagonist 49 (no result: OXTR agonist, V1aR counter, OXTR potentiator)
CC(C)=CC(=O)NCCc1ccccc1	TAAR1 ag 41.8
COc1ccc(NC(=O)CSCC(=O)Oc2c(OC)cccc2OC)cc1	none
Cn1c(=NC(=O)COc2ccccc2)sc2ccccc21	none
O=C(Cn1cnc2ccccc21)N1CCc2ccccc21	none
C[C@H](NC(=O)c1nc[nH]c1C(=O)N[C@@H](Cc1ccccc1)C(=O)OCc1ccccc1)C(=O)OCc1ccccc1	none
COCCCNC(=S)N1CCN(c2nc(-c3ccc(F)cc3)cs2)CC1	TAAR1 antagonist 52
O=C(Nn1c(O)c(C=C2N=c3ccccc3=N2)sc1=S)c1ccccc1	TAAR1 ag 38
C/C=C(/C)C(=O)OC1CC(C)(C)C[C@H]2C3=CC[C@@H]4[C@@]5(C)CCC(O[C@@H]6O[C@@H](C(=O)O)[C@@H](O)C(O[C@@H]7OC[C@H](O)[C@@H](O)[C@@H]7O[C@@H]7OC(CO)C(O)[C@@H](O)[C@@H]7O)C6O[C@@H]6OC(CO)C(O)C(O)C6O)[C@@](C)(CO)[C@@H]5CC[C@]4(C)[C@]3(C)CC(O)[C@@]12CO (stereo partly drawn)	OXTR agonist 44, V1aR counter 22 (no result: TAAR1 antagonist, TAAR1 ag)
C[C@@H]1CN([C@@H](C)CO)C(=O)CCCn2cc(nn2)CO[C@H]1CN(C)C(=O)C1CCCCC1	none (no result: OXTR agonist, V1aR counter, OXTR potentiator)
Cc1cccc(N2CCN(C3C(=O)Nc4ccccc4-n4nnnc43)CC2)c1C (stereo not drawn)	none (no result: OXTR agonist, V1aR counter, OXTR potentiator)
CC(=O)OC1COC(OC2C(O)C(C)OC(OC3C(OC4CCC5(C)C(CCC6(C)C5CC=C5C7CC(C)(C)CCC7(C(=O)O)CCC56C)C4(C)CO)OCC(O)C3O)C2O)C(O)C1OC(C)=O (stereo not drawn)	OXTR agonist 92, V1aR counter 115 (no result: TAAR1 antagonist, TAAR1 ag)
COC(=O)c1cc(S(=O)(=O)N2CCCC(C)C2)c[nH]1 (stereo not drawn)	none
COC(=O)C1=C(C)N(c2cccc(C)c2)C(=O)/C1=C\c1cccs1	TAAR1 ag 48
Cc1ccc(C)c(Nc2cc(C)nc3ccccc23)c1	none
COc1ccc(/C=N/NC(=O)Cc2n[nH]c(=O)[nH]c2=O)cc1	none
O=C(NCCc1ccc(F)cc1)c1cccc2c1C(=O)c1ccc(N3CCC(Cc4ccccc4)CC3)cc1S2(=O)=O	OXTR agonist 30, V1aR counter 27 (no result: TAAR1 antagonist, TAAR1 ag)
CC[C@H](C)[C@@H](C(=O)NCCCCCCCCCCC(=O)N1CCN(C(=O)OC(C)(C)C)CC1)n1cc(CCCCCNC(=O)OC(C)(C)C)nn1	TAAR1 antagonist 60.4
COCCNC(=O)c1ccc(-c2ccc(OC)cc2C)c2ccoc12	none (no result: OXTR agonist, V1aR counter, OXTR potentiator)
O=C(NC(Sc1ccc(Cl)cc1)C(=O)O)c1ccccc1 (stereo not drawn)	none (no result: OXTR agonist, V1aR counter, OXTR potentiator)
CCCC(=O)OC[C@H]1CN(C2CCCC2)S(=O)(=O)c2c(F)cccc2O1	none (no result: OXTR agonist, V1aR counter, OXTR potentiator)
O=C(C[C@H]1C/C=C\C[C@H](Cc2ccc(F)cc2)C(=O)O[C@@H](c2ccccc2)CNC1=O)N[C@H](CO)Cc1ccccc1	OXTR agonist 44.6, V1aR counter 59.8, TAAR1 ag 54.6
Cc1c(C(=O)Nc2ccccc2)sc2nc(-c3ccccc3)cn12	TAAR1 antagonist 51
CSc1ncnc2c1ncn2CCCNCCCc1ccccc1	none (no result: OXTR agonist, V1aR counter, OXTR potentiator)
CCOc1cccc2sc(N(CCCN(C)C)C(=O)c3ccc(S(=O)(=O)N4CCc5ccccc5C4)cc3)nc12	OXTR agonist 25.1, V1aR counter 35.2
COc1cccc(CN2CC(C(=O)N3CCOCC3)CCC2=O)c1 (stereo not drawn)	none
C#CCN(C[C@H]1[C@H](OC(=O)Nc2c(C)noc2C)[C@H](OC(=O)Nc2c(C)noc2C)CN(C(=O)OC(C)C)N1C(=O)OC(C)C)S(=O)(=O)c1ccc(C)cc1	none (no result: OXTR agonist, V1aR counter, OXTR potentiator)
COc1ccc(/C=C2\SC(=S)N(CC3CCCO3)C2=O)cc1 (stereo not drawn)	none
COC(=O)[C@]1(C)CCC[C@@]2(C)C3CC[C@@]4(C)C[C@]3(CCC21)CC(=O)N4Cc1ccc(OC)cc1 (stereo partly drawn)	none
O=C(Nc1cccc(CNCCc2c[nH]c3ccccc23)c1)c1ccccc1Cl	TAAR1 ag 49
CC(C)CCOc1ccc(Cl)cc1CN1CCOCC1	TAAR1 ag 39
CC(C)C[C@@H]1COc2cccc(NC3CC3)c2S(=O)(=O)N1	none (no result: OXTR agonist, V1aR counter, OXTR potentiator)
